This is a sample that favours compounds with a hit; in the whole collection about 2.1% have one here.
DENV2 CPE rescue: DENV2-induced cell death inhibition. DENV2-infected cells, cytopathic effect rescue, plate reader. CPE inhibition, % at 9.99 µM. 1.7% of 350,000 active; in the data active = CPE inhibition above about 20%, passing the limit was not always enough; inconclusive = no clear call, values can overlap the other calls; tested in BHK-21 cells
Xi reactivation: reactivates the inactive X chromosome in mouse fibroblasts; activation, % at 7.58 µM; AID 743238; 0.055% of 360,000 active; XiGFP mouse fibroblasts, % GFP-positive cells imaging, 3 d; cells co-treated with 5-aza-dC sensitizer; scaled so ellipticine positive control = 100%;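 active = mean normalized replicate activation at least 10% and every replicate at or above 10%; inconclusive = only one of the two criteria met; inactive = mean below 10% and not all replicates reach 10%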
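Material: XiGFP fibroblasts, SV40-immortalized; Buffer or medium: DMEM containing 5-aza-dC; Compound dosing: single point; Times: 3 days compound exposure.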
Statin myotox sup: suppressors of simvastatin-induced myotoxicity in C2C12 myotubes | rescue of ATP level, % at 7.49 µM | 0.78% of 330,000 active | ATP luminescence, 48 h; scaled: DMSO 0, geranylgeraniol control 100;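 active = mean ATP rescue above about 67%, or every replicate alone reaching that limit, limit read from the data, passing the limit was not always enough; inconclusive = no clear call, values can overlap the other calls; inactive = mean under the limit and some replicate under it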;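 also: myotubes were challenged with 10 µM simvastatin during compound exposure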
Cneo AK release: Cryptococcus neoformans lysis via adenylate kinase release | AID 651654 | C. neoformans lysis, adenylate kinase release luminescence, 4 h; normalised: neutral wells 0, clomiphene wells 100 | lysis activity, % at 15 µM | 0.2% of 360,000 active;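 active = mean lysis activity across replicates of at least 80%, whatever share of replicates individually reach that level; inactive = mean lysis activity below 80%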
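Material – log-phase Cryptococcus neoformans yeast cells · Input – 5 × 10^6 yeast cells/mL · Medium – fresh YPD growth medium · Doses – single compound concentration per well · Timing – static 4 h at 37 °C with compound, 1 h detection · Detection – adenylate kinase release luminescence · Read-out – signal increase indicating cell lysis · Control set – Clomiphene as positive lysis control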
A number is an active result; 0 = inactive; ? = inconclusive; - = not tested or not shown.

SMILES	DENV2 CPE rescue	Xi reactivation	Statin myotox sup	Cneo AK release
CC(=O)N1CC[C@@H]2[C@@H](CO)Nc3ccc(-c4cccc(F)c4)cc3[C@@H]21	29	0	0	0
Cc1cc2ccccn2c1C(=O)c1ccccc1Br	41.7	0	0	0
Cc1ccc2c(c1)N(CC(=O)Nc1nccs1)C(=O)CO2	0	0	0	-
CO[C@@H]1CN(C)C(=O)c2cc(NC(=O)Nc3ccc(F)cc3)ccc2OC[C@H](C)NC[C@@H]1C	0	0	0	0
O=C(C1CCOCC1)N1CC[C@@H]2[C@H]1c1cc(-c3cccc(F)c3)ccc1N[C@@H]2CO	88	0	0	0
C[C@@H]1CCCCO[C@@H](CN(C)S(=O)(=O)c2ccc(Cl)cc2)[C@H](C)CN([C@@H](C)CO)C(=O)c2cc(NS(=O)(=O)c3cn(C)cn3)ccc2O1	0	0	-	0
C[C@H](CO)N1C[C@H](C)[C@H](CN(C)Cc2ccc3c(c2)OCO3)Oc2c(NC(=O)C3CCCCC3)cccc2C1=O	0	0	0	0
CCOC(=O)N1CCN(C(=O)c2oc3ccc(S(=O)(=O)N4CCOCC4)cc3c2C)CC1	-	-	95.4	0
CC12CCC(=O)N1C(C(=O)Nc1cccc(S(=O)(=O)N3CCCCCC3)c1)CS2 (stereo not given)	0	0	0	0
Cc1ccc2c(c1)N(CC(=O)NCCc1c[nH]c3ccccc13)C(=O)CO2	-	-	80	0
COCC(=O)Nc1ccc2c(c1)[C@H]1C[C@H](CC(=O)NCc3ccccc3)O[C@@H](CO)[C@H]1O2	21	0	0	0
C[C@H](NC(=O)C[C@@H]1CC[C@H]2[C@@H](COC[C@H](O)CN2Cc2cc(F)ccc2F)O1)c1ccccc1	0	0	0	0
C[C@H]1CCCCO[C@H](CN(C)C(=O)Nc2ccc(F)cc2)[C@@H](C)CN([C@@H](C)CO)C(=O)c2cc(NC(=O)Nc3ccc(F)cc3)ccc2O1	46	0	-	0
COc1ccc([C@@H]2[C@@H](C)N(c3ccccc3)c3ccccc3C(=O)N2Cc2ccccc2)cc1	85.8	0	0	0
O=C1NC[C@H](Cc2ccccc2)N(CC2CCN(CCCCc3ccccc3)CC2)C1=O	35	0	0	0
COc1ccccc1-c1ccc2n(c1=O)C[C@H]1[C@H](CO)[C@@H](C(=O)N[C@H](C)c3ccccc3)[C@@H]2N1C	74.0	0	0	0
Cc1nonc1NC(=O)CSc1nc2c(C)cccc2cc1C#N	-	65	-	-
COCC#Cc1ccc([C@H]2[C@H](CO)N3CCCCN(S(=O)(=O)c4ccc(OC)cc4)C[C@@H]23)cc1	62	0	0	0
COc1ccc(NC(=O)C2(N(C(=O)Cn3nnnc3N)c3ccc(OC)cc3)CCCCC2)cc1	0	0	0	0
C[C@H](CO)N1C[C@H](C)[C@H](CN(C)Cc2ccc(Oc3ccccc3)cc2)Oc2ccc(NC(=O)CCCCCC(=O)Nc3ccccc3N)cc2CC1=O	0	0	0	0
CCCOc1cc(C)c(Cl)cc1S(=O)(=O)N(CC)CC	-	-	108	0
CC(C)(C)CC(=O)NC(=S)NCCc1ccccc1	0	-	0	99.9
C[C@@H]1CN([C@H](C)CO)C(=O)c2c(c3ccccc3n2C)-c2ccccc2CO[C@@H]1CN(C)C(=O)c1cc(Cl)cc(Cl)c1	60	0	-	-
CN(c1ccccc1C(=O)N1CCOCC1)S(C)(=O)=O	-	-	-	0
O=[N+]([O-])c1ccc(/C=C/C2=NN(c3ccccc3)C(c3ccco3)C2)cc1 (stereo not given)	-	89.0	0	0
SMILES	DENV2 CPE rescue	Xi reactivation	Statin myotox sup	Cneo AK release
C[C@H]1CN([C@@H](C)CO)S(=O)(=O)c2ccc(C3=CCCC3)cc2O[C@@H]1CN(C)Cc1cccnc1	30	0	0	0
O=c1[nH]cnc2scc(-c3ccc(Br)cc3)c12	0	0	-	-
CN1CCN(C(=O)[C@H]2[C@H](CO)[C@H]3Cn4c(ccc(-c5cncnc5)c4=O)[C@H]3N2CC2CC2)CC1	0	0	0	0
CN(C)CC#Cc1ccc([C@H]2[C@@H](CO)N3CCCCN(C(=O)c4ccc5c(c4)OCO5)C[C@H]23)cc1	22	0	0	0
C[C@H](CO)N1C[C@H](C)[C@@H](CN(C)CC2CC2)Oc2ccc(NS(=O)(=O)c3cn(C)cn3)cc2C1=O	33	0	0	0
CC1CCN(C(=O)CNS(=O)(=O)c2ccc(Br)s2)CC1	-	-	0	0
CCOC(=O)N1CCN(C(=O)c2oc3ccc(S(=O)(=O)N4CCCCCC4)cc3c2C)CC1	-	-	0	0
CO[C@H]1CN(C)C(=O)c2ccc(NC(=O)Nc3ccc(Cl)cc3)cc2OC[C@H](C)NC[C@@H]1C	-	0	0	-
O=C(NC1CCC1)[C@@H]1[C@@H](CO)[C@@H]2Cn3c(ccc(C4=CCCCC4)c3=O)[C@@H]2N1C(=O)C1CCOCC1	56	0	0	0
COCC(=O)N(C)C[C@H]1Oc2ncc(-c3ccccc3OC)cc2C(=O)N([C@@H](C)CO)C[C@@H]1C	21.4	0	0	0
C[C@@H]1CN([C@H](C)CO)S(=O)(=O)c2ccc(Br)cc2O[C@H]1CN(C)C(=O)C1CCC1	-	0	0	-

High-throughput results from PubChem BioAssay.
